Results from different studies.
Each line is one published result; the experiments were not run side by side.
Read-out: cell growth or viability

Structure (SMILES) | cell line | test | setting | CC50
CCO[C@@H](Cc1ccc(OCCn2c(C)ccc2-c2ccc(SC)cc2)cc1)C(=O)O | LX-2 | ATP luminescence | 48 h, serum-free | > 50 µM
Cc1ccc(S(=O)(=O)Nc2nc(N)c(-c3nc4ccccc4s3)c(-c3ccc(F)cc3)n2)cc1 | BGM |  |  | 190 µg/mL
COc1ccc(NC(=O)N2CCCCN3[C@H](COCCC(=O)O)[C@H](c4ccc(C#Cc5ccccc5)cc4)[C@@H]3C2)cc1 | HEK-293T |  |  | > 40 µM
CCOP(=O)(OCC)[C@@H]1C[C@@H](n2cc(Cn3cnc4c(N)ncnc43)nn2)ON1C (racemic) | human T-lymphocyte |  | 72 h | > 250 µM
C[C@H](NC(=O)OCc1ccccc1)C(=O)Nc1ccc(C2S/C(=N\c3cccc(F)c3)N(Cc3ccco3)C2=O)cc1 (stereo partly drawn) | Huh-7 |  | 72 h, replicon | > 50 µM
Nc1nc(NS(=O)(=O)c2ccccc2)nc(-c2ccc(F)cc2)c1-c1nc2ccccc2s1 | BGM |  |  | 180 µg/mL
O=C1OC[C@H]2OC(O)[C@H](O)[C@@H](O)[C@@H]2OC(=O)c2cc(O)c(O)c(O)c2-c2c(O)c(O)c3oc(=O)c4c(c(O)c(O)c5oc(=O)c2c3c54)-c2c1cc(O)c(O)c2O (mixture of isomers) | Huh-7 | MTT |  | > 5000 µM
CCOP(=O)(OCC)[C@@H]1C[C@@H](n2cc(-c3nccn3C)nn2)ON1C | human T-lymphocyte |  | 72 h | > 250 µM
C=C1CN(S(=O)(=O)c2ccc(C)cc2)CCCN(CCc2ccccc2)CCCN(S(=O)(=O)c2ccc(C)cc2)C1 | HEK-293T | resazurin | 72 h | > 50 µM
CCOP(=O)(OCC)[C@@H]1C[C@@H](n2cc(Cn3ccc(NC(C)=O)nc3=O)nn2)ON1C (racemic) | human T-lymphocyte |  | 72 h | > 250 µM
Cc1cc(NCCc2ccccc2)nc(NC(=N)Nc2ccc(Cl)cc2)n1 | Huh-7 | MTT | 24 h | 15.2 µM
CCO[C@H](COc1ccc(C(F)(F)F)cc1)CSc1ccc(OCC(=O)O)c(C)c1 | LX-2 | ATP luminescence | 48 h, serum-free | > 50 µM
CCOP(=O)(OCC)[C@@H]1C[C@H](n2cc(C(=O)OC)nn2)ON1C (relative stereo) | human T-lymphocyte |  | 72 h | > 250 µM
CO[C@H]1C[C@@H](C[C@H](C)[C@H]2CC(=O)[C@@H](C)/C=C(\C)[C@H](O)[C@H](OC)C(=O)[C@@H](C)C[C@@H](C)/C=C/C=C/C=C(\C)[C@H](OC)C[C@H]3CC[C@H](C)[C@](O)(O3)C(=O)C(=O)N3CCCC[C@@H]3C(=O)O2)CC[C@@H]1OCCO (racemic) | Huh-7 | MTT | 24 h | 15.9 µM
CCOP(=O)(OCC)[C@@H]1C[C@@H](n2cc(-c3cccc(F)c3)nn2)ON1C (racemic) | human T-lymphocyte |  | 72 h | > 250 µM
Cc1ccc2oc(-c3cc(NC(=O)Cc4ccccc4)ccc3Cl)nc2c1 | Huh-7 | MTT | 24 h | > 400 µM
O=C(CNc1nc(NS(=O)(=O)c2ccccc2)ncc1-c1nc2ccccc2s1)c1ccc(Br)cc1 | BGM |  |  | 220 µg/mL
O=C(O)/C=C/C=C/c1cccc(Oc2cc(Cl)cc(Cl)c2)c1 | Huh-7 | MTT | 24 h | > 200 µM
Nc1nc(NS(=O)(=O)c2ccccc2)nc(-c2ccc(Cl)cc2)c1-c1nc2ccccc2s1 | BGM |  |  | 230 µg/mL
Cc1onc(-c2ccccc2)c1-c1ccc(S(N)(=O)=O)cc1 | Huh-7 | MTT | 24 h | > 200 µM
CCOP(=O)(OCC)[C@@H]1C[C@H](n2cc(-c3ccc(F)cc3F)nn2)ON1C | human T-lymphocyte |  | 72 h | ≥ 250 µM
Cc1ccc2c(c1C)NC(=O)[C@]21NN=C(c2ccccc2)S1 | Huh-7 | MTT | 24 h | 28.6 µM
CCOP(=O)(OCC)[C@@H]1C[C@@H](n2cc(-c3ccccn3)nn2)ON1C (racemic) | human T-lymphocyte |  | 72 h | > 250 µM
N=C(N)c1ccc(OCCCCCOc2ccc(C(=N)N)cc2)cc1 | Huh-7 | MTT | 24 h | 9.24 µM
CCOP(=O)(OCC)[C@@H]1C[C@H](n2cc(-c3ccccc3)nn2)ON1C | human T-lymphocyte |  | 72 h | > 250 µM
Nc1nc(NS(=O)(=O)c2ccccc2)ncc1-c1nc2ccccc2s1 | BGM |  |  | 220 µg/mL
C[C@@H](c1cc(Cl)cc(Cl)c1)N(C)c1ncc2c(N)nc(N)nc2n1 | Huh-7 | MTT | 24 h | 57.6 µM
